The EternaBench riboswitch data

Test system: MS2 coat protein
Experiment: apparent Kd, MS2 coat protein; higher = weaker binding; RNA-MaP array; FMN 200 µM where present
Procedure, shortened: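 Binding was read on Illumina sequencing-chip clusters where stalled E. coli RNA polymerase had transcribed each design. A titration of SNAP-549-labelled MS2 coat protein began at 0.7 or 1.5 nM and doubled to 3 µM, once without ligand and once with constant ligand, in 100 mM Tris-HCl pH 7.5, 80 mM KCl, 4 mM MgCl2, BSA, DTT, yeast tRNA and Tween-20. The apparent Kd is the median of filtered per-cluster binding-curve fits, based on green signal normalised to red-channel RNA signal and control-cluster median Fmax.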

[1] = designed as: OFF switch for flavin mononucleotide, no ligand
[2] = ligand present: flavin mononucleotide, designed as: OFF switch for flavin mononucleotide
[3] = designed as: ON switch for flavin mononucleotide, no ligand
[4] = ligand present: flavin mononucleotide, designed as: ON switch for flavin mononucleotide

Sequence	apparent Kd [1] [nM]	apparent Kd [2] [nM]	apparent Kd [3] [nM]	apparent Kd [4] [nM]
CCUUUGUCAGGAUAUCGAAAAGGGAGGCCAAAGGCCUCCGGUGAGAAGGGACAUGAGGAUCACCCAUGUGAAAA	77.3	383		
GGUGGACAUGAGGAUCACCCAUGUGAGGAUAUCGGCUGGCUAGCGGCGGACGGCUUCUCGAGAAGGCGCAUUGU	57.8	57.1		
ACGUGUCGUGUAGGAUAUGACACAGGAAACUGGUCAGAAGGACAUGAGGAUCACCCAUGUAAAAUGUUUAAGAAUGACGUAUGC	49.3	94.9		
GUAGCAUACGGAGGAUAUUCAUACCGGAAACGGACAUGAGGAUCACCCAUGUGGCGAAAGCCAUGGGAGAAGGCCGUAUGCUAC			318	149
CCUUUGAAGAUCCUAAAUUUCGACAUGAGGAUCACCCAUGUGCAGGAUAUCGUGCCAGUGAUGUACGAGAAGGGCCGUCUCUGC	160	155		
AACUGACAUGAGGAUCACCCAUGUCAGGAUAUGACUUCAAAAUAAAAAUAAAAUGAUGUCAGAAGGGACAUGAA	13.3	12		
GGCCUGUUAGGAUAUUAGUAGUAGUCAGAAUAGACUAUUACUGAGAAGGGACAUGAGGAUCACCCAUGUUGGCC	17.5	19.9		
UGGUACUAGGGAGGAUAUGGGAAGAUACAUGAGGAUCACCCAUGUUUAAGAAUGCCGAGAGGCAACUAGAAGGACCUAGUACCU			896	63.6
GCGUAUAUAUGAUUUAUAAAACAGUCAGAAGGUGAGAAGACGACAUGAGGAUCACCCAUGUUAUUCAAGGAUAUGAUAAUGCGC			13.1	7.74
CUGUGACGGUGCGCAAGUGGACGGAGAAGGGUCACAUGAGGAUCACCCAUGUGGGCCUGCUAUUGACAGGAUAUCCGUUCGUAC	5.94	6.46		
UGUGUUAUUGGAGGAUAUCGAUAUCAAACAUGAGGAUCACCCAUGUUGAGGAUCACACAUGUACAUGAGAAGGCCGACGUAGUG			13.3	14.5
AAGAAACAUGAGGAUCACCCAUGUCAGGAUAUGCAGGACUGACGAAAGUCAGUCCAAAGCAGAAGGGACUAGAA	60.7	81.8		
GUUUAGUGAGGAUAUGUGGCUUCGAUCGUGAGAUCGAGGCUACAGAAGGCACAUGAGGAUCACCCAUGUUCCUG	16	64.3		
AUUUAAAUGUCAGGAUAUGUUAGUUUAUACAUAGUAGAAGGGAUAAUUAUACUCAUGUACAUGAGGAUCACCCAUGUUAAAUAA			206	107
GCACUUUUAUUUGAACCGAUUCGAACAUGAGGAUCACCCAUGUAGGAUAUGCUAAAAGUUGUGAUGCAGAAGGACAUUAAGUGC	5.94	6.99		
UGUGUGUUUGUGAGGAUAUGCGCGCGGAAAUGUGUGUAGAAGGCACAUGAGGAUCACCCAUGUAAGGGCGCGCG	596	439		
GCACGAGACUAAGGAUAUGGAGUGUCUACAUUAAACAUGAGGAUCACCCAUGUAAAGAGUACGAUUCAGAAGGUAGAGACGUGC			51.5	23.5
AAAUAGUUAGGAUAUACAUGAGGAUCACCCAUGUGGACUGAUGGCGAUUAAUUUAGUGGUAGAAGGGACUCAAA	43.9	49.9		
UGUAUGGACAGAGGAUAUACCGAUAGGAUCUACUAUCGAACAAUCCUCACAUGAGGAUCACCCAUGUAGAAGGCUGUCCAUACU	24.1	283		
CAUCAGUGAGGAUAUCGGGCCUGUGGCUGCUCAGCCCGGUUCGAGAAGGCACAUGAGGAUCACCCAUGUGACGU	20.4	46.8		
AAAAGACAUGAGGAUCACCCAUGUAAAGACGUAGGAGGAUAUGUCUUGAAAAAAGACUUGACAGAAGGCCUGUGUC			26.4	19
UGAACAAUGUAGAAGGCCCACAUUUAUAUGUAGGGAGGAUAUACAUGAGGAUCACCCAUGUAAAGAGCAAGAGGAUUUGACAGA	9.49	17.6		
CUGUUAUAGGUCCAGAAUUACAACAUGAGGAUCACCCAUGUGCAGGAUAUCGGGUUGAUAGGCGACGAGAAGGGCAUAGUCACG	76.5	79.2		
GUGGAGUAAGGAUAUACAUGAGGAUCACCCAUGUGAGGGUAUGUGAUGGGAGUAGGUUGUAGAAGGUACGAGGA	287	131		
GGUGCGUUUGUGAGGAUAUGCUGGUCCUUGGGUCAGCAGAAGGCACAUGAGGAUCACCCAUGUGGUGUCGUACC	358	42.9		
AAAGGUGAUUCAGGAUAUGUGUAGGAGGGCGGCGCAGAAGGGAAUCUAGCCCGACGUCAUACAUGAGGAUCACCCAUGUAUGCC			28.7	18.5
AUUGUGUUAGGAUAUGCUUAUGCUGGGUAGUCCAGUAUGGAGUAGAAGGGACAUGAGGAUCACCCAUGUGCUCA	20.9	21.2		
AGAUGUGAACAUGAGGAUCACCCAUGUGACUAGGUAUAUUUCAGAAGGCAUUUAUAGAGAUUAUAUGAGGAUAUGAAGUUUUAA			12.7	6.59

Sequence	apparent Kd [1] [nM]	apparent Kd [2] [nM]	apparent Kd [3] [nM]	apparent Kd [4] [nM]
AAUAAUCAGUAAGGAUAUACUAGCGAUUAGCUUGUAGAAGGUACAGUCUUAUGUAUAACAAAUUAACAUGAGGAUCACCCAUGU			9.19	7.65
GUGUAGUCAGGAUAUACAUAGGAAGAGAAGAGAAGAGAAGCACAUGAGGAUCACCCAUGUAGAAGGGACAGUGU	70.9	82.9		
CGUGCAAGUGUAGGAUAUGGUUAUCUAUGUCUAGUUACUAGACAUAGAUAACCAGAAGGACAUGAGGAUCACCCAUGUAGCACG	7.5	17.6		
GGAUAGGUCAGAGGAUAUACGUGCUAGAGAUACUAGCAAAAUUUCCUCACAUGAGGAUCACCCAUGUAGAAGGCUGUCCUAUCG	12.4	278		
UAUAUUUAUGUAGGAUAUGGUCUAUAAAAUAGACCAGAAGGACAUGAGGAUCACCCAUGUAUGAAAUUCCAUAAUUGCCGUGUA	11.4	11.4		
UACAUGAGGAUCACCCAUGUUAACAUGGUGUUGUUAUAUCUGAGAAGGGUAAUAUUACAUUAAGUACAGGAUAUCAUUGAUGUU	208	46.3		
CAGCGAUAGCUGAACAAUCUAUCUGAGGAUAUUCAUAUUAAAACAUGAGGAUCACCCAUGUAUUGGGAGAAGGCAGAUAGAUUG			42.1	6.53
AGUUGGCGAGGAUAUACAUGAGGAUCACCCAUGUGAGAGAUACUAGUGAGGUCGAUUGGUAGAAGGCGCUGACA	132	106		
GAUCAACAUGAGGAUCACCCAUGUGAGGAUAUGAUACUAUGUACUUCGGUACAUAGUAUCAGAAGGCAUAUAAA	44.7	35.2		
ACCGAAUGAACAUGAGGAUCACCCAUGUACCCGAAAGGGAAUGAGGAUAUCGAUAGCAAAGCUAUCGAGAAGGCAUGGGUCGGU			573	169
GAUCAACAUGAGGAUCACCCAUGUGAGGAUAUGAUACUAUGUACUUCGGUACAUAGUAUCAGAAGGCAUGUAAA	50.1	42.5		
GCACGGUUUGUAGGAUAUGCAUAGCAUUGCUAUGCAGAAGGACAUGAGGAUCACCCAUGUAUGUAUUCCAUACAUUUCCCGUGC	5.62	5.63		
CUUUUGUGAGGAUAUCAUUAGUAAAUAAAUAAAAUUACUACUGAGAAGGCACAUGAGGAUCACCCAUGUUCCUC	33.9	159		
GUAUAUAGUGUGAGGAUAUGCUGGUCCUUGGAUCAGCAGAAGGCACAUGAGGAUCACCCAUGUAGUUAAAUAUA	34.4	82		
GGACGUCACAUCUACAUGAGGAUCACCCAUGUCAAAAGACAUGAGGAUAUGCUUCCUAAUUGGAAGCAGAAGGCAUGGACGUCC			1210	67.5
UGGUACUAGGGAGGAUAUGGGAAGAUACAUGAGGAUCACCCAUGUUUAAGAAUGCCGAGAGCCAACUAGAAGGCCCUAGUACCU			120	16.7
CAACUGAGCGUAAAUUACCUGAACAUGAGGAUCACCCAUGUGGAGGAUAUUGACUUAGCAAAACUCGAGAAGGCCACUGGGUAG	44.6	18.5		
AUGGUGUGAUAGGAUAUUGCUGGGUCAACCUUUUAAGAAGGGUCUACAUGAGGAUCACCCAUGUGGGUGUCCCU	65.3	60.2		
UCAGGAGUCACAGGAUAUCCGGCGUAGCACACAGGAGAAGGGUGAUCACGAGCACAUGAGGAUCACCCAUGUGACAUUUGUGAG			40.4	50.7
ACAAAGAGCCAAGGAUAUACGUCGUCGAGCCCUCCCGUAGUGGCCAGCACAUGAGGAUCACCCAUGUAGAAGGUGGCUGUAGUC	20.1	38.5		
CUGUUUUUCGCAGGAUAUGCUCCUCCUUUAUUUGCAGAAGGGCGUUAAACAUGAGGAUCACCCAUGUAUGGUAAUGACUUUUUC	20.6	67.8		
UUAGCGUAGGUAAGGAUAUGCUGGUCUAAUGAUCAGCAGAAGGUACAUGAGGAUCACCCAUGUGGAUUCGUUAU	18.5	37		
AAAUUUAACGAAGGAUAUGCUUACAUGAGGAUCACCCAUGUGUGCCUUGUGAUGCUGAUUAAGUUGCAGAAGGUCGUAUACAUA	124	414		
CCGGCGUCAGGAUAUCCAAUAUAUGACAUGAGGAUCACCCAUGUUUCCACUCGUACCUCCGGAGAAGGGACGAAUA	28.1	24.5		
CUCGUGUCAGGAUAUGGAAGGCCGUUUGAUUAACGAGGGUACUAGAAGGGACAUGAGGAUCACCCAUGUAAAAA	37.7	57.6		
UAAUUUUGUCAAGGAUAUGUAAUAUAGAUUUGAAAACAUGAGGAUCACCCAUGUAUAUGGUGGGAACAGAAGGUGAAUGGAGAA	252	242		
GAUUCGGGAGGAUAUACAUGAGGAUCACCCAUGUGUUUUUUGUGUGUUAUGUUAUCGUGUAGAAGGUUUGGGUC	144	203		
